Results taken from PMC2213299 (The Journal of Experimental Medicine, 2004).
Where no end group is shown, it is not given here. The star is where a group is joined. αGalNAc = CC(=O)N[C@@H]1[C@@H](O)[C@@H](O)[C@@H](CO)O[C@@H]1*

B1: GGGGFGGL (peptide)
peptide: GGGGFGGL
B2: … (peptide)
peptide: AIIASFAAL
B3: AIIA(GalNac-O-ser)FAAL (peptide)
peptide: AIIAS(αGalNAc)FAAL
B4: AIIA(βGal-[1→3]-α-GalNAc-O-ser)FAAL (peptide)
peptide: AIIASFAAL
modifications: βGal-[1→3]-α-GalNAc-O-serine (TF antigen) at position 5
B5: SSSSFSSL (peptide)
peptide: SSSSFSSL
B6: AAAAFAAL (peptide)
peptide: AAAAFAAL
B7: … (peptide)
peptide: AIIAAFAAL

biological target: K^b molecules (Mus musculus, UniProt P01901); assay: not given; type: binding, murine
Method in brief: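 Kb was affinity-purified from filtered Nonidet P-40 lysates of EL-4 cells. 5–10 nM Kb was incubated with a 125I-labelled known Kb-binding peptide plus test compound for 48 h in PBS with 0.05% Nonidet P-40 and protease inhibitors. Bound and free peptide were separated by gel filtration on TSK columns. IC50 is the amount inhibiting 50% of radioligand binding.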

Molecule | IC50
AAAAAFAAL [AAAAAFAAL] | 610 nM
AAAAFAAL [AAAAFAAL] | 75 nM
AAIAAFAAL [AAIAAFAAL] | 90 nM
AIAAAFAAL [AIAAAFAAL] | 240 nM
AIIAAFAAL [AIIAAFAAL] | 10 nM
GGGGFGGL [GGGGFGGL] | 53000 nM
SSSSFSSL [SSSSFSSL] | 509 nM

biological target: K^b molecules (MHC class I H-2K^b) purified from EL-4 cells (mouse (endogenous in EL-4)); assay: radioligand binding

IC50 | Molecule
53000 nM | B1
4 nM | B2
4 nM | B3
4 nM | B4
509 nM | B5
75 nM | B6
10 nM | B7
